Laboratory results from ChEMBL document CHEMBL2331079, “Antibacterial and antiplasmodial constituents of Beilschmiedia cryptocaryoides” (J Nat Prod, 2013).
Values after ≈ are worked out from the molar mass of the structure shown.

Key:
[1] = tested on: Serratia plymuthica; test: Antibacterial activity against Serratia plymuthica C48 by paper disk diffusion method; assay type: functional
Method in brief: (§1)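 Strains taken from the lab's own culture collection. Tested by paper disk diffusion, following the group's earlier published method. Each MIC was determined in triplicate.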

[2] = tested on: Stutzerimonas stutzeri; test: Antibacterial activity against Pseudomonas stutzeri A1501 by paper disk diffusion method; assay type: functional; method in brief: as §1
[3] = tested on: Acinetobacter calcoaceticus; test: Antibacterial activity against Acinetobacter calcoaceticus DSM 586 by paper disk diffusion method; assay type: functional; method in brief: as §1
[4] = tested on: Escherichia coli; test: Antibacterial activity against Escherichia coli 6r3 by paper disk diffusion method; assay type: functional; method in brief: as §1
[5] = tested on: Plasmodium falciparum; test: Antiplasmodial activity against chloroquine-sensitive Plasmodium falciparum NF54 after 48 hrs by [3H]-hypoxanthine incorporation assay; assay type: functional, organism-based
Method in brief: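 Asexual blood-stage parasites in hypoxanthine-free RPMI 1640 with HEPES, NaHCO3, neomycin and Albumax, in human A+ erythrocytes (2.5% hematocrit, 0.3% parasitemia). Eleven 3-fold dilutions (100 to 0.002 μg/mL) from DMSO stocks. Incubated at 37 °C in 4% CO2/3% O2/93% N2. 3H-hypoxanthine (0.5 μCi) added at 48 h, then 24 h more. Read by scintillation counting. IC50 is the mean of two independent assays.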

[6] = tested on: L6; test: Cytotoxicity against rat L6 cells after 70 hrs by Alamar Blue assay; conditions: L6, 70 h

For CC1(C)S[C@@H]2[C@H](NC(=O)[C@H](N)c3ccccc3)C(=O)N2[C@H]1C(=O)O [AMPICILLIN], which MIC [1] is on record?
Its MIC is 20 µg/mL (≈ 57.2 µM).

And the MIC [2]?
Its MIC is 20 µg/mL (≈ 57.2 µM).

And the MIC [3]?
Its MIC is 5 µg/mL (≈ 14.3 µM).

And the MIC [4]?
The MIC was 5 µg/mL (≈ 14.3 µM).

With CCCCCC[C@@H]1[C@H]2C=C[C@H]3C(C(=O)O)=C[C@H](O)[C@@H]4C[C@@H]1[C@@H]2[C@H]43 [CRYPTOBEILIC ACID A] as the compound, how does the IC50 [5] read?
The IC50 was 17.7 µM.

And the MIC [1]?
The MIC was > 50 µg/mL.

And the MIC [2]?
The MIC was > 50 µg/mL.

What about the MIC [3] of the same compound?
The MIC was > 50 µg/mL.

And the MIC [4]?
Its MIC is 10 µg/mL (≈ 31.6 µM).

And the IC50 [6]?
The IC50 was 59.5 µM.

For CCCCCC[C@@H]1[C@H]2C=C[C@H]3C(C(=O)O)=C[C@@H](O)[C@@H]4C[C@@H]1[C@@H]2[C@H]43 [CRYPTOBEILIC ACID B], which IC50 [5] is on record?
Its IC50 is 5.35 µM.

What about the MIC [1] of the same compound?
The MIC was > 50 µg/mL.

And the MIC [2]?
Its MIC is 10 µg/mL (≈ 31.6 µM).

What about the MIC [3] of the same compound?
The MIC was 20 µg/mL (≈ 63.2 µM).

What about the MIC [4] of the same compound?
The MIC was 20 µg/mL (≈ 63.2 µM).

What about the IC50 [6] of the same compound?
Its IC50 is 20.4 µM.

How did the IC50 [5] turn out when O=C(O)C1=CC(=O)[C@@H]2C[C@H]3[C@H](Cc4ccc5c(c4)OCO5)[C@H]4C=C[C@@H]1[C@@H]2[C@H]43 [CRYPTOBEILIC ACID C] was run?
The IC50 was 14 µM.

What about the MIC [1] of the same compound?
Its MIC is > 50 µg/mL.

And the MIC [2]?
Its MIC is > 50 µg/mL.

And the MIC [3]?
Its MIC is > 50 µg/mL.

And the MIC [4]?
Its MIC is > 50 µg/mL.

What about the IC50 [6] of the same compound?
Its IC50 is 59.3 µM.

What does the source list for CCCCCC[C@@H]1[C@H]2C=C[C@@H]3[C@@H]4[C@H]2[C@H]1C[C@H]4C=C[C@H]3C(=O)O [CRYPTOBEILIC ACID D]?
IC50 [5]: 10.8 µM; MIC [1]: > 50 µg/mL; MIC [2]: > 50 µg/mL; MIC [3]: > 50 µg/mL; MIC [4]: 50 µg/mL (≈ 166 µM); IC50 [6]: 61 µM

What does the source list for CN1CCN(c2cc3c(cc2F)c(=O)c(C(=O)O)cn3-c2ccc(F)cc2)CC1 [DIFLOXACIN]?
MIC [1]: 20 µg/mL (≈ 50.1 µM); MIC [2]: 20 µg/mL (≈ 50.1 µM); MIC [3]: 5 µg/mL (≈ 12.5 µM); MIC [4]: 5 µg/mL (≈ 12.5 µM)

Which IC50 [6] does the source give for COc1cc([C@@H]2c3cc4c(cc3[C@H](O)[C@H]3COC(=O)[C@H]23)OCO4)cc(OC)c1OC [PODOFILOX] here?
Its IC50 is 0.008 µM.

Which results are given for O=C(O)[C@@H]1C=C[C@@H]2C[C@H]3[C@H](Cc4ccc5c(c4)OCO5)[C@H]4C=C[C@@H]1[C@@H]2[C@H]43 [TSANGIBEILIN B]?
IC50 [5]: 8.2 µM; MIC [1]: > 50 µg/mL; MIC [2]: > 50 µg/mL; MIC [3]: > 50 µg/mL; MIC [4]: 50 µg/mL (≈ 143 µM); IC50 [6]: 21.5 µM
